Screening results: PubChem, several laboratories
Hits are enriched below; roughly 2.1% of the tested compounds scored in any of these assays.
MT stabilize HCS = microtubule stabilization, imaging screen; AID 2205; % tubulin-high responders, % at 10 µM; 0.83% of 200,000 active; HeLa tubulin immunostaining HCS, 24 h; share of cells brighter than vehicle mean+2SD;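 active = plate Z-score above 3 for both tubulin-high and condensed-nucleus cell shares, with cell loss under 80%, at 10 µM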;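 also: anti alpha tubulin signal scored within the nucleus-defined area of each cell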
KLF5 inh = inhibitors of KLF5 expression; DLD-1 KLF5 promoter-luciferase reporter, luminescence; inhibition, % at 5 µM; 0.23% of 290,000 active; AID 1700;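 active = inhibition above a per-plate limit of that plate's mean compound inhibition plus 3 SD, cut at about 60% in these data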;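 also: 0% = DMSO wells and 100% = LY294002 at 200 µM; higher means less KLF5 promoter-driven luciferase light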
b-catenin transl = modulators of beta-catenin nuclear translocation; 0.3% of 190,000 active; HeLa beta-catenin nuclear translocation, immunofluorescence imaging; AID 1665; nuclear translocation activity, % at 5 µM;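 active = nuclear translocation activity above 50% at 5 µM, with a well cell count of 50 or more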;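 also: per-cell ratio of nuclear to cytoplasmic median beta-catenin stain intensity; plate controls were DMSO negative control for no effect and GSK-3 inhibitor IX positive control for full effect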
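System: HeLa cells, endogenous beta-catenin; compound dosing: 5 µM primary single dose, 0.1% DMSO, 0.02–20 µM confirmation series; incubation: 24 h compound exposure at 37°C, 5% CO2; signal: beta-catenin immunofluorescence imaging with DAPI; evaluation: % activation, nuclear-to-cytoplasmic median beta-catenin signal ratio per cell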
BaF3 parental = parental Ba/F3 viability inhibition as JAK2V617F counter-screen. 1.1% of 220,000 active. CellTiter-Glo ATP luminescence. inhibition, % at 5.6 µM;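 active = inhibition above a per-campaign cutoff, the mean inhibition of all tested compounds plus 3 SD, cut at about 27% in these data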;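 also: 0% = DMSO wells and 100% = JAK Inhibitor I control wells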
IEC-6 tox = counter-screen for KLF5 inhibitors: cytotoxicity in IEC-6 cells; 0.78% of 290,000 active; AID 1825; inhibition, % at 5 µM; IEC-6 cytotoxicity, luminescence viability; in the data active = inhibition above about 22%;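 also: 0% = plate median of test compound wells and 100% = cytotoxic reference compound wells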
Ba/F3 V617F tox = loss of viability in JAK2V617F-driven Ba/F3 cells; Ba/F3 EpoR-JAK2V617F viability, ATP luminescence; inhibition, % at 5.6 µM; 1.1% of 220,000 active; AID 1446;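 active = inhibition above the campaign mean plus 3 SD over all tested compounds, cut at about 24% in these data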;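 also: cytokine-independent growth of Ba/F3 cells driven by EpoR plus mutant JAK2; 0% = DMSO-treated cells and 100% = JAK inhibitor I control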
Starred values were filed as active, the others as inactive; · = no result shown.

SMILES | MT stabilize HCS | KLF5 inh | b-catenin transl | BaF3 parental | IEC-6 tox | Ba/F3 V617F tox
COc1cccc(/C=C2\SC(=S)N(c3cccnc3)C2=O)c1OC | 1.9 | -23.1 | -0.4 | -3.3 | 11.7 | 1.1
CCOc1ccc(CN(C(=O)c2oc3cc(C)ccc3c2C)C2CCS(=O)(=O)C2)cc1 (centres undefined) | 40.5* | 1.1 | · | 2.7 | -5.4 | -3.3
COC(=O)CCC(=O)Nc1sc(C)c(C)c1C(N)=O | 2.8 | 0.9 | 1.7 | -5.3 | -5.9 | -3.7
Cc1c(C(=O)N/N=C/c2ccc(Cl)cc2)[nH]c2ccc(Cl)cc12 | 6.0 | -5.4 | 119.0* | 8.6 | 11.3 | 4.8
Cc1ccccc1Nc1nc(N)c2ccccc2n1 | 7.6 | -6.8 | 0.1 | 16.0 | 19.6 | 16.9
O=C(Cn1nc(-c2ccccc2)c2ccccc2c1=O)NN1CCOCC1 | · | -13.6 | 1.1 | 4.5 | -4.9 | -6.2
CC[n+]1c(/C=C/Nc2ccccc2)oc2ccccc21 | 2.8 | -35.5 | 4.7 | 11.7 | 1.6 | 3.7
CCOC(=O)c1sc(NS(=O)(=O)c2ccccc2Cl)nc1C | 0.8 | -2.6 | -0.6 | 51.3* | 3.1 | 4.2
O=C(C[n+]1cc(-c2ccccc2)n2c1CCCCC2)c1ccc(Cl)cc1 | 5.0 | -3.3 | 0.0 | 56.1* | 1.4 | 52.8*
CC[n+]1c(/C=C/N(C)c2ccccc2)oc2ccccc21 | 2.9 | 6.1 | -1.0 | 72.0* | 19.7 | 85.6*
Cn1c(SCC(=O)O)nnc1-c1ccc2ncccc2c1 | · | -37.6 | -0.9 | 0.5 | -6.9 | -2.4
COc1ccc(Cl)cc1S(=O)(=O)n1cnc2ccccc21 | 26.4* | -14.6 | 1.7 | 1.5 | -1.7 | -2.5
Cc1cc(C)n(-c2nc3ccccc3c(=O)n2OCC(=O)N(C)C)n1 | 1.9 | -15.2 | 2.8 | 4.5 | 0.9 | -0.7
CCn1c(C)cc(/C=C2/NC(=O)N(c3ccccc3)C2=O)c1C | 4.5 | -69.8 | -0.1 | 1.9 | -1.8 | 39.9*
Clc1cc(Br)ccc1OCCOCCN1CCCC1 | · | -62.3 | · | · | -1.9 | ·
CC(=O)Nc1ccc(S(=O)(=O)N(C)CCOCc2ccccc2)cc1 | 1.9 | 4.0 | 2.7 | 42.8* | 3.4 | 5.8
Cc1nc2scc(-c3ccccc3)c2c(=O)n1N=C1C=CC(=O)C=C1 | 3.3 | -25.6 | 2.4 | -9.9 | 8.7 | 49.3*
OCCN1CCN(C(c2cccs2)c2ccc3cccnc3c2O)CC1 (centres undefined) | 6.8 | 83.0* | -0.1 | 85.6* | 49.6* | 100.1*
O=C(CCc1ccccc1)NC(c1cccs1)c1cc(Cl)c2cccnc2c1O (centres undefined) | 10.3* | -14.2 | -0.5 | 1.2 | -4.3 | -1.2
CC1(C)COCN1S(=O)(=O)c1ccc(C(=O)Nc2nnc(-c3ccc(Cl)s3)o2)cc1 | 2.3 | -20.5 | 3.5 | 2.5 | 5.8 | -4.2
C=CCSc1nc(=O)n2ccc(C)cc2n1 | 1.8 | 1.8 | · | 3.6 | 6.1 | -1.8
CCCNC(=O)NC(=O)COC(=O)c1ccc(S(=O)(=O)N(C)c2ccccc2OC)cc1 | 15.2* | -0.8 | -2.7 | 6.0 | 0.7 | 6.0
Cc1onc(-c2ccccc2Cl)c1C(=O)N1CCC(Cc2ccccc2)CC1 | · | -9.6 | · | · | -0.9 | ·
COC(=O)c1ccc(COc2ccccc2/C=N/NS(=O)(=O)c2ccccc2)cc1 | 23.1* | -30.7 | 1.4 | 5.8 | 6.4 | 3.5
COC(=O)c1c(NC(=O)c2ccccc2C(=O)O)sc2c1CCC2 | · | -22.1 | · | · | -12.7 | ·
SMILES | MT stabilize HCS | KLF5 inh | b-catenin transl | BaF3 parental | IEC-6 tox | Ba/F3 V617F tox
CCN(CC)S(=O)(=O)c1cc(NC(=O)C2Cc3ccccc3C(=O)O2)ccc1C (centres undefined) | · | -35.5 | 1.2 | -8.8 | -9.2 | -2.5
Cc1onc(-c2ccccc2)c1C(=O)NC(=S)NNC(=O)c1ccc(O)cc1 | 1.8 | 4.1 | -1.3 | 7.0 | 1.5 | -0.5
CC1=NNC(=O)/C1=C\c1cn(-c2ccccc2)nc1-c1ccc(F)cc1 | 22.1* | 0.8 | 5.0 | 7.9 | -2.4 | 4.0
C(=C1/CCCC2=C1Nc1ncnn1C2c1ccccc1)/c1ccccc1 (centres undefined) | 5.5 | 0.6 | -1.4 | 54.2* | 26.4* | 54.9*
O=C(NCCCN1CCOCC1)C(=O)NCc1ccco1 | 3.1 | -30.6 | -2.8 | 5.3 | -3.3 | -1.9
CCN(CC)c1ccc(C=C(c2nnnn2-c2ccc(C)cc2)c2nnnn2-c2ccc(C)cc2)cc1 | 4.4 | -17.8 | 2.4 | 2.4 | 12.7 | 3.8
COc1ccc(C(=O)Nc2sc3c(c2C#N)CCN(C(C)=O)C3)cc1 | 14.3* | -13.8 | 60.0* | 10.5 | 4.3 | 4.0
